The source of these data is ChEMBL document CHEMBL4411267, “Phloroglucinols from the Roots of Garcinia dauphinensis and Their Antiproliferative and Antiplasmodial Activities” (J Nat Prod, 2019).

One assay concerns A2780. Briefly: Antiproliferative activity against human A2780 cells assessed as reduction in cell viability incubated for 48 hrs by Alamar blue assay. In kind it is functional, cell-based. To be noted: A2780, 48 h. For orientation: Resazurin is reduced to fluorescent resorufin, in cell work by metabolically active cells.
The test system of another assay is Plasmodium falciparum. Briefly: Antiplasmodial activity against Plasmodium falciparum Dd2 assessed as reduction in parasite viability incubated for 72 hrs by SYBR Green I dye based assay. As to conditions: Dd2, 72 h. In kind it is functional, organism-based. Put shortly:
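Ring-stage parasite cultures at 1% parasitemia and 1% hematocrit, exposed to samples for 72 h at 37 °C under 5% CO2/5% O2/90% N2. Viability read by DNA quantitation with SYBR Green I in lysis buffer (0.33 μL dye per mL, 25 μL added). IC50 by nonlinear regression curve fitting; mean ± SD of three independent experiments.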

Assay [1] in a line: Selectivity index, ratio of IC50 for antiproliferative activity against human A2780 cells to IC50 for antiplasmodial activity against Plasmodium falciparum Dd2. The format is functional.

A word on the IC50: it is the point on the concentration scale where inhibition reaches its midpoint. With `CCC(C)C(=O)c1c(O)cc(O)c(C/C=C(\C)CCC=C(C)C)c1O` (stereo not drawn), the IC50 in the assay with A2780 stood at 12.4 µM.
With `C=C(C)CCC(Cc1c(O)cc(O)c(C(=O)[C@@H](C)CC)c1O)/C(C)=C/CC=C(C)C` (stereo partly drawn), the IC50 in the assay on Plasmodium falciparum came to 12 µM; in the assay on A2780, 7 µM.
Turning to `C=C1[C@@H](Cc2c(O)cc(O)c(C(=O)[C@@H](C)CC)c2O)CCC(C)(C)[C@@H]1CC=C(C)C`, the IC50 in the assay with Plasmodium falciparum stood at 0.8 µM; with A2780, 15.2 µM. Besides, the “Ratio IC50” value in assay [1] is listed as 20.
On to `CC[C@H](C)C(=O)c1c(O)cc(O)c(CC(CCC(C)(C)O)/C(C)=C/CC=C(C)C)c1O` (stereo partly drawn), for which the IC50 with Plasmodium falciparum is 8.3 µM.
`CC[C@H](C)C(=O)c1c(O)cc(O)c(CCC(C)(O)CCC=C(C)C)c1O` (stereo partly drawn): the values for the IC50 in the assay on Plasmodium falciparum and in the assay with A2780 were 5.4 µM and 6.4 µM, respectively.
The corresponding values for `CC[C@H](C)C(=O)c1c(O)cc(O)c(CC2=C(C)[C@@H](CC=C(C)C)C(C)(C)CC2)c1O` are 4.7 µM and 4.5 µM.
Take `CC(C)=CCC/C(C)=C/Cc1c(O)cc(O)c(C(=O)C(C)C)c1O`: the IC50 with Plasmodium falciparum came to 12.5 µM; with A2780, 16.4 µM.
For the molecule `CC[C@H](C)C(=O)c1c(O)cc2c(c1O)C[C@@H]1C(C)(C)CCC[C@@]1(C)O2` (relative stereo), the IC50 in the assay with Plasmodium falciparum is 14.1 µM.
Same read-out and setting: the value for `C[C@@H]1CC[C@H]2[C@@H](C)C(=O)O[C@@H]3O[C@@]4(C)CC[C@@H]1[C@]32OO4` [ARTEMISININ] was 0.0085 µM.
For `CC(C)=CCC/C(C)=C/CC/C(C)=C/CC[C@]1(C)CCc2cc(O)cc(C)c2O1` [DELTA-TOCOTRIENOL], the half-maximal inhibitory concentration (IC50) with Plasmodium falciparum amounted to 5.3 µM; in the assay with A2780, 19.7 µM.
`CCC(C)C(=O)c1c(O)cc(O)c2c1O[C@](C)(CCC=C(C)C)[C@@H](O)C2` (stereo partly drawn) [EMPETRIKARINOL B]: the IC50 in the assay with A2780 stood at 10 µM.
